Compound activity from PubChem BioAssay.
Sampled rows, rich in hits. Any-hit rate of the full collection: about 9.4%.
CSC inhib: cancer stem cell inhibition; cancer stem cell-like cells viability, luminescence; inhibition, % at 7.5 µM; 300,000 compounds, 1.1% hits; AID 2717; in the data active = inhibition above about 75%; inconclusive = no clear call, values can overlap the other calls; tested in HMLE shEcad cells
SKKanGAS inh: inhibitors of SKKanGAS S. pyogenes growth in kanamycin (SK-promoter or general growth effect); BacTiter-Glo, 6 h; inhibition, % at 7.5 µM; 300,000 compounds, 1.3% hits;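 active = mean replicate score, as percent of positive control median, at least 50; inconclusive = mean below 50 but one replicate at or above 50; inactive = mean and every replicate below 50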;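 also: strain carries kanamycin resistance gene driven by streptokinase promoter and grows in 40 µg/ml kanamycin; loss of luminescence reflects streptokinase promoter inhibition or plain growth inhibition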
Lmaj promast: reduces viability of Leishmania major promastigotes | resazurin fluorescence viability | inhibition, % at 10 µM | 200,000 compounds, 9% hits; in the data active = inhibition above about 50%;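 also: promastigotes grown with compound for 44 hours at 28 °C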
Beta apoptosis: beta cell apoptosis inhibition; AID 435005; INS-1E cytokine-induced death, ATP luminescence, 48 h; percent of positive-control rescue, neutral wells zero; 300,000 compounds, 0.8% hits; protection from apoptosis, % (no concentration beside the values);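 active = Every replicate reaches about 75%, or at least half do and their mean reaches it too, limit read from the data; inconclusive = At least half of replicates reach the limit but their mean does not; inactive = Under half of replicates reach the limit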;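 also: higher means more ATP so stronger rescue from cytokine killing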
Mdm2-MdmX inh: disrupts the human Mdm2-MdmX interaction | O15151+Q00987 | SaOS-2 split-luciferase Mdm2/MdmX complementation, luminescence | inhibition, % at 8 µM | 330,000 compounds, 3% hits | AID 485346;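 active = inhibition of at least 50% at 8 µM in the primary screen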
Target sequence (O15151 whole entry, looked up): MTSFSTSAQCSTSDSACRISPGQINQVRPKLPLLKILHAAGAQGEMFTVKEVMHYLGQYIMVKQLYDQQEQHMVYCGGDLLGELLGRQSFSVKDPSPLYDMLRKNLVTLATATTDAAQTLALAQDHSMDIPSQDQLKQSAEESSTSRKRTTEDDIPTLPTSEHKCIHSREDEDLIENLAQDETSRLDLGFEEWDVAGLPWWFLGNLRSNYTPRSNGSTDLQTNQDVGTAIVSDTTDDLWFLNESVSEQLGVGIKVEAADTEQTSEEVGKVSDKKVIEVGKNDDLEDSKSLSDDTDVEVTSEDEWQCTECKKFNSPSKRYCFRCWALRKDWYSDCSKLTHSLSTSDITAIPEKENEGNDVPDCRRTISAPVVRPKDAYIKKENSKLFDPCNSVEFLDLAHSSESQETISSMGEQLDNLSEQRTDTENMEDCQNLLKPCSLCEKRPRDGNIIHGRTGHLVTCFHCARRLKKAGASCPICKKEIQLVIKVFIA
Target sequence (Q00987 whole entry, looked up): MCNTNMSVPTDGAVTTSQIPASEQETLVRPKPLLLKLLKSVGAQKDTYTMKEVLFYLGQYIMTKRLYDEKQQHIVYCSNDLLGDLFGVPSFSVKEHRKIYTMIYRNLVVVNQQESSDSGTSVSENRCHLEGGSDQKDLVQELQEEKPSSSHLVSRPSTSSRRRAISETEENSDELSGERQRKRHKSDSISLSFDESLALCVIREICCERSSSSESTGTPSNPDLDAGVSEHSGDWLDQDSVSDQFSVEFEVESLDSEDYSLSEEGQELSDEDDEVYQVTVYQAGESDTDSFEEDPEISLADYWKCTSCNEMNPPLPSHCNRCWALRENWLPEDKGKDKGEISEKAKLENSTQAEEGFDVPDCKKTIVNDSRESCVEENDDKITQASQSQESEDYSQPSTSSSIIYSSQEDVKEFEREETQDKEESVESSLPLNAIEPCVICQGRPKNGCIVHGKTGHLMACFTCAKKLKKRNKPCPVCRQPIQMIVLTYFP
T cruzi inh: T. cruzi replication inhibition; inhibition, % (test concentration not listed); T. cruzi beta-gal in NIH3T3, luminescence, 90 h; 300,000 compounds, 1.4% hits;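 active = mean inhibition across valid replicates above about 55%, limit read from the data; inconclusive = mean below that limit but half or more replicates reach it; inactive = mean below it, under half of replicates reach it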;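 also: signal also drops with host cell toxicity which is not excluded here; higher percent means less beta-gal luminescence so fewer parasites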
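assay system = mouse NIH/3T3 fibroblasts infected with β-gal-expressing T. cruzi Tulahuen C4 | input = 5,000 NIH/3T3 host cells per well | buffer or medium = DMEM plus 2% FBS | timing = 3 h host attachment, then at least 90 h co-culture | measured by = GalScreen luminescence, 60 min | evaluation = luminescence reflecting intracellular parasite burden, expressed as percent inhibition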
Each line names hits and unclear results; the compound was inactive in the other large screens.

CCN(CC)CCC(c1ccc(N(C)C)cc1)c1c(OC)cc(OC)c2ccc(=O)oc12 (stereo unspecified)	none (no result: Lmaj promast)
O=C(COC(=O)CNC(=O)c1ccc([N+](=O)[O-])o1)Nc1ncc(C(F)(F)F)cc1Cl	none (no result: SKKanGAS inh, Lmaj promast, T cruzi inh)
CCn1c(C(C)NC(=O)c2cccc(C)c2)n[nH]c1=S (stereo unspecified)	none
CCN(CC)CCCn1c(C)cc2c(c1=O)C(c1cc(OC)c(OC)cc1OC)C(C#N)=C(N)O2 (stereo unspecified)	none
Cc1ccc(CN2CCN(Cc3ccc4c(c3)OCCO4)CC2CCO)cc1 (stereo unspecified)	none
CCCCCCNCc1ccc(Br)cc1	Lmaj promast 86
Cc1c(NC(=O)c2nn(CC(C)C)c(=O)c3ccccc23)c(=O)n(-c2ccccc2)n1C	none (no result: CSC inhib, SKKanGAS inh, Lmaj promast, Beta apoptosis, T cruzi inh)
CCCCCNCc1ccc(Cl)cc1	Lmaj promast 51 (no result: CSC inhib)
Cc1ccc(N2CN(Cc3cccnc3)CNC2=S)cc1	T cruzi inh inconclusive
CCOC(=O)C1(Cc2ccccc2Cl)CCN(Cc2csc(C(C)=O)c2)CC1	Lmaj promast 90.3
N=c1c2c(-c3ccccc3)c(-c3ccccc3)n(Cc3ccco3)c2ncn1CCCn1ccnc1	Lmaj promast 100, T cruzi inh 64 (no result: Mdm2-MdmX inh)
Cc1ccc(S(=O)(=O)CC2CSc3nc4ccccc4n32)cc1 (stereo unspecified)	Beta apoptosis 92
C=C1CCC(C)C(C)(CCC2=CCOC2=O)C/C=C\C=C/1C(=O)O (stereo unspecified)	none (no result: Lmaj promast, Beta apoptosis)
O=C(C[n+]1cccc2ccccc21)c1ccccc1	none
COc1ccc(S(=O)(=O)N2CCC(C(=O)N3CCc4ccccc4C3)CC2)cc1Cl	Lmaj promast 96 (no result: CSC inhib, Beta apoptosis)
Cc1ccc(S(=O)(=O)NCc2ccc(C(=O)NC3CCC(O)CC3)cc2)cc1C (stereo unspecified)	none (no result: CSC inhib, SKKanGAS inh, Lmaj promast, T cruzi inh)
O=C(COc1ccccc1)N1CCN(c2nnc(-c3ccccc3)c3ccccc23)CC1	T cruzi inh 55
O=S(=O)(NCC(c1cccnc1)N1CCN(c2ccccc2)CC1)c1cccs1 (stereo unspecified)	Lmaj promast 89.5
O=C(CSc1nnc(Nc2ccccc2F)s1)NC1CC1	none (no result: CSC inhib, SKKanGAS inh, Lmaj promast, T cruzi inh)
O=C(Nc1ccccc1)c1nsnc1C(=O)Nc1ccccc1	none
Cc1ccc2nc(C)cc(Nc3ccc([N+](=O)[O-])cc3)c2c1	Lmaj promast 101 (no result: Beta apoptosis, Mdm2-MdmX inh)
CCN(CC)CCN1C(=O)c2ccccc2NC1c1ccc(N(C)C)cc1 (stereo unspecified)	none
c1ccc(C2=NNC(=NC3CC3)SC2)cc1	none
CC(C)c1nnc(NC(=O)C2CCN(S(=O)(=O)c3ccc(-n4cnnn4)cc3)CC2)s1	none
O=C1N=NC(=O)N1c1ccccc1	none (no result: Lmaj promast)
CCCc1[nH]nc2c1C(C1CCCCC1)C(C#N)=C(N)O2 (stereo unspecified)	Lmaj promast 93
CC(=O)c1c(C)[nH]c(C(=O)Nc2cccc(S(=O)(=O)N(C)c3ccccc3)c2)c1C	Lmaj promast 95
Cc1ccc(CN2CCN(CC3CC4C=CC3C4)CC2)cc1 (stereo unspecified)	Lmaj promast 96
N#CC1=C(N)NC(SCC(=O)c2ccc(Br)cc2)=C(C#N)C12CCCCC2	Lmaj promast 100, T cruzi inh inconclusive (no result: Beta apoptosis)
CCn1cc(C(=O)O)c(=O)c2cc(F)c(N3CCN(S(=O)(=O)c4ccc(NC(C)=O)cc4)CC3)cc21	SKKanGAS inh 53
COc1cc(C(=O)NNC(=S)NC(=O)c2ccc(Cl)cc2)cc(OC)c1OC	SKKanGAS inh 93, T cruzi inh 70
COc1ccc(N2CCN(C(=O)c3cc4c(-c5cccc(OC)c5)nn(C)c4s3)CC2)cc1	Lmaj promast 61.9 (no result: SKKanGAS inh, Beta apoptosis, T cruzi inh)
C=CCN(C(=O)c1csnn1)C(C(=O)NC(C)(C)C)c1ccncc1 (stereo unspecified)	none
COc1ccc(C(=O)Nc2cccc(NC(=O)c3cccs3)c2)cc1	none (no result: Lmaj promast)
COCCNC(=O)CN1C(=O)NC2(CCCc3cc(OC)ccc32)C1=O (stereo unspecified)	none (no result: Lmaj promast)
COc1ccc(C2=NN(C(=O)CSc3ncccn3)C(c3cccc(OC)c3OC)C2)cc1 (stereo unspecified)	Lmaj promast 79
Cc1[nH]nc2c1/C(=N\O)CCC2	none
COc1cc(CCC(=O)NNC(=O)c2ccc(Cl)cc2)cc(OC)c1OC	none (no result: CSC inhib, Lmaj promast, Beta apoptosis)
Cc1ccccc1OCC(=O)OCC(=O)c1c[nH]c2ccccc12	none (no result: CSC inhib, SKKanGAS inh, Lmaj promast, Beta apoptosis, T cruzi inh)
Cn1nc(-c2ccccc2F)c2cc(C(=O)Nc3ccc4c(c3)OCCO4)sc21	CSC inhib 77.1
c1ccc2c(c1)CC/C2=N/Nc1nc2ccccc2[nH]1	Lmaj promast 100, T cruzi inh 67 (no result: CSC inhib, Beta apoptosis)
COc1cccc(C(=O)NC(=S)Nc2ccccc2N2CCOCC2)c1	CSC inhib 116 (no result: Lmaj promast)
